Measured values from different studies.
Protocols differ between the studies behind these lines.
TEK: Angiopoietin-1 receptor (TEK, Homo sapiens, UniProt Q02763)
TEK Y897S: Angiopoietin-1 receptor (TEK, Homo sapiens, UniProt Q02763, Y897S)

SMILES	target	assay	setting	quantity	result
COc1cc2nccc(Oc3ccc(NC(=O)c4c5n(n(-c6ccc(F)cc6)c4=O)CCCC5)cc3)c2cc1OC	TEK	enzyme activity, inhibitor	0.1 µM	inhibition	26%
COc1cc(Cl)c(C(=O)N[C@@H](CN[C@H]2CC[C@@H](N)CC2)Cc2ccc(C#N)cc2)cc1-c1ccc(CN[C@H](C)c2ccc(C)cc2)o1	TEK	enzyme activity, inhibitor	1 µM	remaining activity	79%
CCOc1cc(-c2nncn2C)ccc1Nc1ncc2cc(C)nc(NCC(C)(C)C)c2n1	TEK	enzyme activity, inhibitor, FRET	1 µM	inhibition	< 15%
Cc1cnc(NC2CCOCC2)nc1-n1cnc(C(=O)NC(CN)c2cc(F)cc(Cl)c2)c1 (stereo not drawn)	TEK Y897S	enzyme activity, inhibitor, radiometric	1 µM	remaining activity	105%
CN(C)c1ncnc(-c2ccc3nc(Nc4cc(CN5CCN(C(=O)CC(F)(F)F)CC5)ccn4)[nH]c3c2)c1Cl	TEK	cell-free assay, competition with immobilised ligand	1 µM	remaining binding	87%
COc1cc2ncnc(Nc3ccc(Oc4ccccc4)cc3C)c2cc1OC	TEK	enzyme activity, inhibitor	1 µM	inhibition	13%
COc1cc(Nc2cnc(C#N)c(O[C@H](C)CN(C)C)n2)ncc1-c1cnn(C)c1	TEK	enzyme activity, inhibitor, radiometric	10 µM	remaining activity	90%
Cc1ccc(NC(=O)c2ccc(C)c(C(F)(F)F)c2)cc1C#Cc1nn(C2CCC(O)CC2)c2ncnc(N)c12 (stereo not drawn)	TEK Y897S	enzyme activity, inhibitor	10 µM	remaining activity	0%
O=C(Nc1cnn(-c2csc(C(=O)NC3COC3)c2)c1)Nc1ccccc1Cl	TEK	enzyme activity, inhibitor	5 µM	remaining activity	100%
Cc1cc(NC(=O)c2cccc3cc(-c4cccc5[nH]nc(N)c45)ccc23)ccc1F	Angiopoietin-1 receptor (TEK, Homo sapiens, UniProt Q02763, R849W)	enzyme activity, inhibitor	0.1 µM	activity vs control	93%
CNC(=O)c1cc2c(Oc3ccc(NC(=O)C4(C(=O)Nc5ccc(F)cc5)CC4)cc3)ccnc2cc1OC	TEK Y897S	enzyme activity, inhibitor, radiometric	1 µM	inhibition	96%
CNCc1ccccc1-c1csc([C@@H](C)Nc2nc(C)nc3cc(OC)c(OC)cc23)c1	TEK	cell-free assay, competition with immobilised ligand	1 µM	remaining binding	87%
CNCc1ccc(-c2cc(-c3nc(-c4ccc(S(=O)(=O)C(C)C)cc4)cnc3N)on2)cc1	TEK	enzyme activity, inhibitor	2 µM	inhibition	44%
CS(=O)(=O)Nc1cccc(-c2csc(NC(=O)CSc3nc4nccnc4c(=O)n3CCc3ccccc3)n2)c1	TEK	enzyme activity, inhibitor	10 µM	inhibition	3%
Cc1c[nH]c2nccc(Oc3c(F)cc(Nc4cc(Cl)nc(N)n4)cc3F)c12	TEK	cell-free assay, competition with immobilised ligand	0.1 µM	remaining binding	95%
O=C1NC(=O)c2cc(Nc3ccc(F)cc3)c(Nc3ccc(F)cc3)cc21	TEK	cell-free assay	0.5 µM	remaining signal	97.6%
CC1=C(C#N)[C@@H](c2ccc3[nH]nc(C)c3c2)C(C#N)=C(c2ccc(Cl)cc2)N1	TEK	cell-free assay, competition with immobilised ligand	1 µM	remaining binding	74.5%
Cc1[nH]c(/C=C2\C(=O)Nc3ccc(F)cc32)c(C)c1C(=O)N[C@H]1CCN(C(=O)N(C)C)C1	TEK	enzyme activity, inhibitor	1 µM	remaining activity	87%
CCCOc1ccc(OC)c(F)c1C(=O)c1ccc(C(=O)N[C@@H]2CNC[C@H]2NC(=O)c2ccc3[nH]ncc3c2)cc1	TEK	enzyme activity, inhibitor	10 µM	remaining activity	49%
C[C@H](c1ccc(F)cc1)N(Cc1cccc(C(=O)O)c1)C(=O)c1cnc2ccccc2c1	TEK	cell-free assay, competition with immobilised ligand	1 µM	remaining binding	98%
Nc1ncnc2occ(-c3ccc(NC(=O)Nc4cc(C(F)(F)F)ccc4F)cc3)c12	TEK	cell-free assay	20 µM	remaining signal	0%
CC(C)CC(=O)N1CCc2nc(-c3ccc(Br)cc3)nc(N(C)Cc3ccccc3)c2C1	TEK	cell-free assay, competition with immobilised ligand	0.1 µM	remaining binding	100%
CCCS(=O)(=O)Nc1ccc(F)c(C(=O)c2c[nH]c3ncc(-c4ccc(Cl)cc4)cc23)c1F	TEK	enzyme activity, inhibitor	1 µM	inhibition	< 10%
CNC(=O)c1cc(Oc2ccc(NC(=O)Nc3ccc(Cl)c(C(F)(F)F)c3)cc2)ccn1	TEK	cell-free assay	0.5 µM	remaining signal	104%
CCOC(=O)c1cc2cc(-c3cc(C(=O)NCc4ccc(C(=O)O)cc4)nn3C)ccc2[nH]1	TEK	cell-free assay, competition with immobilised ligand	0.1 µM	remaining binding	83%
CC/C(=N\NC(=O)NCc1cccc(O)c1)c1ccc(O)c(C)c1O	TEK	enzyme activity, inhibitor	0.1 µM	inhibition	-0.2%
N#CCCc1ccc2c(c1)-c1[nH]c3ccc([N+](=O)[O-])cc3c1CC(=O)N2	TEK	cell-free assay	0.5 µM	remaining signal	97.6%
CC(C)(C)c1nc2c(s1)c1nc(N)ncc1c1ccc(NS(=O)(=O)c3c(F)cccc3F)c(F)c12	TEK	enzyme activity, inhibitor, radiometric	1 µM	remaining activity	79%
O=C(Nc1cnc(Oc2ccc(F)cc2)nc1)N1CCc2ncccc2[C@@H]1c1ccc(F)cc1	TEK	cell-free assay, competition with immobilised ligand	1 µM	remaining binding	93%
CCN(CC)CCNC(=O)c1c(C)[nH]c(/C=C2\C(=O)Nc3ccc(F)cc32)c1C	TEK	enzyme activity, inhibitor	10 µM	inhibition	74%
